Source: ChEMBL document CHEMBL4513216, “Probing the Open Global Health Chemical Diversity Library for Multistage-Active Starting Points for Next-Generation Antimalarials” (ACS Infect Dis, 2020)

Experiment: Toxicity liver stage against HepG2, at 10uM
Format: cell-based
Design: test concentration 10 uM, cell line HepG2-A16-CD81EGFP
Conditions: human, HepG2-A16-CD81EGFP cells; read-out: INHIBITION
In short: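 Uninfected HepG2-A16-CD81EGFP cells, 3 × 10^3 per well, 1536-well, plated on prespotted compound at 10 μM final, parasite-free screening media added to match infected plates; puromycin 10 μM positive, DMSO 0.5% negative; run in parallel with 48 h PbLuc assay at 37 °C, 5% CO2; viability by CellTiter-Glo luminescence, normalized to controls.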

| SMILES | cytotoxicity at 10 µM [%] |
| --- | --- |
| CC(C)c1nc(CN2CCN(C(=O)CN3CCOCC3)CC2)no1 | -7.8 |
| CC(=O)N1CCC(NC2(Cc3cc(C(C)(C)O)on3)COC2)CC1 | -1.09 |
| COCCn1c(-c2cccc(OC)c2)cnc1NC(=O)NC1CCCC1 | 12.3 |
| Cc1nn(C)cc1CN1CCCCCC1c1ccc(Cl)cc1 (stereo unspecified) | 4.93 |
| CCC(C)CNC(=O)[C@@H]1CCCN1c1nccc(Nc2ccccc2)n1 (stereo partly specified) | 3.57 |
| COc1cccc2sc(OC3CN(C(=O)C4=COCCO4)C3)nc12 | 4.91 |
| Cn1nc(CNC(=O)C2CCCCC2)cc1C1CC1 | -4.56 |
| CC(C)CCN1C2(CCN(c3ncccn3)C2)c2ccccc2S1(=O)=O (stereo unspecified) | 1.35 |
| CC(C)N(C)C(=O)C1=NOC2(CCN(C(=O)c3cccn3C)C2)C1 (stereo unspecified) | -122 |
| Cc1ccc(C)c(-c2[nH]c3ccccc3c2C(=O)O)c1 | 1.55 |
| O=C(NCCN1CCNCC1)c1nc2ccccc2c(=O)[nH]1 | 8.19 |
| O=C(c1nc(COc2ccc3c(c2)OCO3)no1)N1CCCC1 | 10.3 |
| CC(C)C(NC(=O)N1CCN(c2ccc(Cl)cc2)CC1)C(=O)NC1CC1 (stereo unspecified) | 23.6 |
| O=C(NCc1ccco1)[C@H]1C[C@H]2OCC[C@H]2N(C(=O)c2ccco2)C1 | 2.79 |
| Cc1nocc1C(=O)N1CCc2c(CN(C)C(C)C)n[nH]c2C1 | -12.3 |
| Cc1ccc(CC(=O)N2Cc3nccn3CC(Cn3cccn3)C2)cc1 (stereo unspecified) | -10.5 |
| Cc1cc(NCCCOC(C)C)c2nncn2n1 | 6.17 |
| COc1cccc(CNCc2ccc(F)c(Cl)c2)c1O | -13.7 |
| Cc1ccc(CN2CCOCC2c2[nH]ncc2C)cn1 (stereo unspecified) | 4.52 |
| Cc1cccc(C2(CNC(=O)c3ccnc(N(C)C)c3)CCOCC2)c1 | 2.85 |
| Cc1nn(C)cc1S(=O)(=O)NCC(c1ccccc1Cl)N1CCCC1 (stereo unspecified) | -1.29 |
| O=C(c1cncnc1)N1CCCC(c2nccs2)C1 (stereo unspecified) | 6.55 |
| Cc1cc(C)n(C2CCN(Cc3nc4ccccc4n3C)CC2)n1 | 1.64 |

| SMILES | cytotoxicity at 10 µM [%] |
| --- | --- |
| O=C(NCc1ccccn1)c1cncc(C2CCCN2)n1 (stereo unspecified) | 3.6 |
| O=C(c1cc[nH]n1)N1CCCC1c1ccccn1 (stereo unspecified) | -22.5 |
| O=S(=O)(c1ccc(F)cc1)N1CCCC(c2nccs2)C1 (stereo unspecified) | -6.74 |
| CN1CCc2nc(C3CCCCN3Cc3ccccc3Cl)ncc2C1 (stereo unspecified) | -27.7 |
| Cc1cccc(-c2cccc(CC3(C(=O)O)CCOCC3)c2)c1 | -25.7 |
| CN1CCC(c2cncc(N(C)C)n2)CC1 | -11.5 |
| O=C1NCCCCC1Sc1ccccc1F (stereo unspecified) | 9.43 |
| O=C(Cn1nnn(-c2cccs2)c1=O)NCC1CCOC1 (stereo unspecified) | -40.4 |
| CC(=O)N1CCCC1C(=O)N1CCC(=Cc2cccc(F)c2)CC1 (stereo unspecified) | 3.5 |
| CCOC(C)C(=O)NS(=O)(=O)c1cccc2cc(C)cnc12 (stereo unspecified) | -3.14 |
| COc1cc(OC)cc(N2CCC(NCc3cc[nH]n3)C2)c1 (stereo unspecified) | 2.55 |
| O=C(O)c1cnc2c(cnn2C2CCCC2)c1 | -8.23 |
| CCCNC(=O)Cc1c(C)nc2c(c1C)c(=O)[nH]n2C | 11.4 |
| COc1ccc(F)cc1CSCC(=O)N(C)CCC#N | -2.32 |
| CCOCCNC(=O)c1ccn(S(=O)(=O)c2ccc(C)cc2)c1 | -3.18 |
| CN(C)C(=O)c1ccccc1NC(=O)N(C)Cc1ccccc1O | -1.03 |
| CCCN(CC1CC1)C(=O)CN1CCCC1c1cnn(C)c1 (stereo unspecified) | 2.45 |
| O=C(C(C1CC1)C1CC1)N1CCC(n2ccnn2)CC1 | -45.7 |
| NC(=O)Nc1cccc(C(=O)N(Cc2ccc(F)cc2)C2CC2)c1 | -10.1 |
| Cc1ccc(C2CSCCN2C(=O)c2ccoc2C)o1 (stereo unspecified) | 13.8 |
| O=S(=O)(NC1CC1)c1cccc(Br)c1 | -3.52 |
| CCC(C)N(C)S(=O)(=O)c1ccc(CCNC(C)=O)s1 (stereo unspecified) | -3.45 |
| CCC1CN(Cc2ccccc2)CCN1Cc1nnc(C2CCC2)o1 (stereo unspecified) | -11.2 |

| SMILES | cytotoxicity at 10 µM [%] |
| --- | --- |
| CN(C)C(C)(C)CNC(=O)C(C)(C)c1ccccc1F | -11.2 |
| Cc1cccc(C(=O)N2C[C@@H]3OCCN(CCN4CCCC4)[C@@H]3C2)n1 | -65 |
| CC1=N[C@@]2(CC[C@@H]3CN(C(=O)NCCc4ccccc4)C[C@@H]32)C(=O)N1 | -75.4 |
| CS(=O)(=O)NC[C@]12COC[C@H]1CN(C(=O)C1CCCCC1)C2 | 3.34 |
| O=C(NCC1CC1)C1=NOC2(CCN(S(=O)(=O)c3cccs3)C2)C1 (stereo unspecified) | 0.693 |
| CCCOc1cccc(-c2nc3c([nH]2)CCNC3)c1 | -3.38 |
| COc1ccc2c(c1)C(C(=O)N(C)CCn1ccnc1C)CC(=O)N2 (stereo unspecified) | -44.8 |
| CCSCC(C)NCc1cc(-c2ccco2)on1 (stereo unspecified) | 1.29 |
| Cc1cc(C)cc(C(C(=O)O)N(C)CCCN2CCOCC2)c1 (stereo unspecified) | 6.03 |
| O=C(C1COc2ccccc2O1)N1Cc2cnn(CCO)c2C1 (stereo unspecified) | -3.12 |
| CSc1cccc(NC(=O)N2CCCC(CNC(=O)c3ccco3)C2)c1 (stereo unspecified) | -2.4 |
| CSCC(=O)N1CCc2[nH]nc(-c3ccc4c(c3)OCO4)c2C1 | -139 |
| Cc1ccc(-c2ccnc(N[C@H]3COC[C@@H]3N3CCCCC3)n2)c(C)n1 | 3.46 |
| C[C@@H]1CN(C(=O)CCc2nncn2C)C[C@@]1(O)C1CCC1 | -4.97 |
| CN(C)CCN(C)C[C@@H]1CN(Cc2cccc(O)c2)C[C@@H]1CO | 0.972 |
| COCCn1ccnc1C1CCN(C(=O)C(O)c2ccc(F)cc2)CC1 (stereo unspecified) | 1.73 |
| Cc1[nH]c(-c2ccccc2)nc1C(=O)N1CCc2[nH]cnc2C1C(=O)O (stereo unspecified) | 2.43 |
| O=C(c1ccc(S(=O)(=O)N2CCNCC2)cc1)N1CCCC(O)C1 (stereo unspecified) | 8.48 |
| O=C1OC2(CCNCC2)CN1CC(=O)N1CCC1c1cccs1 (stereo unspecified) | 4.35 |
| COCCN(C/C=C/c1ccccc1)Cc1ncc[nH]1 | 7.8 |
| Oc1cc(CNCCN2CCCCC2)nc2c(F)cccc12 | -1.16 |
| Cc1ccc2nc(-c3cnc(N)nc3)cc(C(=O)N(C)C)c2c1 | 14 |
| O=C(NCc1nnc2n1CCC2)c1cn(-c2ccccc2)nn1 | -2.4 |

| SMILES | cytotoxicity at 10 µM [%] |
| --- | --- |
| COCCN1CCC(CNc2nccc(-c3cnn(C)c3)n2)CC1 | -130 |
| CC(C)[C@@H]1CN(Cc2cnc(C3CCCCC3)nc2)C[C@H]1C(=O)O | -6.46 |
| COc1cccc(OCC2CCCN(C(=O)c3ncc(F)cc3F)C2)c1 (stereo unspecified) | 6.35 |
| CCc1noc(CN(CC)C(=O)CC2C(=O)NCCN2CC(C)(C)C)n1 (stereo unspecified) | 1.83 |
| CN1CCN(CCCNS(=O)(=O)Cc2ccccc2F)CC1 | -11.1 |
| COC[C@@]12CC[C@@H](N3CCOCC3)C[C@H]1CCN(c1ncccc1Cl)C2 | -13.2 |
| Cc1nc(N2CCN(C)CC2)ncc1C(=O)N1CCC(O)(CO)CC1 | -0.395 |
| Cc1cc(N2CCC3(CCC(=O)N(CC4CC4)C3)CC2)nc(N)n1 | 6.92 |
| CC(C)(C)c1ccn(C2(C(=O)O)CCN(c3nccc(N)n3)CC2)n1 | -6.69 |
| Cn1cc(C(=O)Nc2cc(F)ccc2OCC2CCCO2)ccc1=O (stereo unspecified) | -7.09 |
| c1ccc(Cc2noc(CN3CCOC(Cn4cncn4)C3)n2)cc1 (stereo unspecified) | 1.28 |
| Cc1nc(C2CCCN2CC(=O)N(C)Cc2ccsc2)no1 (stereo unspecified) | -8.21 |
| COC(=O)c1cc(C(=O)N2CCCCC2C)n(-c2ccccc2)n1 (stereo unspecified) | -13.7 |
| CCn1cnnc1C1CCN(C(=O)c2cc3c(s2)CCCC3)CC1 | -1.76 |
| CCCc1noc(CCC(=O)N2CCCC2c2ccncc2)n1 (stereo unspecified) | -2.42 |
| c1cnn(-c2ccc(CN3CCCC(Cn4cncn4)C3)cc2)c1 (stereo unspecified) | -2.63 |
| CCc1n[nH]c(C2CN(Cc3nnc(C4CC4)o3)CCO2)n1 (stereo unspecified) | -14.3 |
| CCOc1ccc(NC(=O)NCc2cccnc2OCC)cc1 | -8.67 |
| O=C(c1ccc2cc[nH]c2c1)N1CCCN(Cc2cscn2)CC1 | -31.7 |
| Cc1noc(C)c1C(=O)NCC(C)N1CCc2ccccc21 (stereo unspecified) | -17.2 |
| CCn1cc(C(=O)N2CCCC(c3noc(C)n3)C2)cn1 (stereo unspecified) | 2.17 |
| CCn1cc(CN2CCCN(C(=O)c3ccccc3OC)CC2)cn1 | -11.4 |
| Cn1cnnc1C1CCCN(C(=O)c2ccccn2)C1 (stereo unspecified) | -8.31 |

| SMILES | cytotoxicity at 10 µM [%] |
| --- | --- |
| CCn1cc(CN2CCCN(C(=O)c3cccn3C)CC2)cn1 | -5.85 |
| c1cnn(CC2CCCN2Cc2nc(-c3ccoc3)no2)c1 (stereo unspecified) | -7.07 |
| COC(=O)C(c1cc(F)ccc1F)N(C)C(=O)c1csnn1 (stereo unspecified) | 0.144 |
| CC(NC(=O)NCc1ccc(Cl)cc1)c1ccccn1 (stereo unspecified) | 3.42 |
| Cc1nc(C2CCCN(C(=O)c3ccc(N4CCCC4)nc3)C2)no1 (stereo unspecified) | -3.06 |
| CC(C)(CO)NCc1ccc(OCc2ccc3c(c2)OCCO3)cc1 | 4.12 |
| CCC(=O)N1CCC2(CC1)C(=O)N(C)CCN2Cc1csc(C)n1 | 5.59 |
| Cn1cc(CN2CCC3(CC2)CC(Nc2nccs2)CO3)cn1 (stereo unspecified) | -79.6 |
| CCc1ncnc2c1CCN(Cc1cccs1)CC2 | 4.98 |
| O=C(C1CCOCC1)N1C[C@H]2CCC[C@@]2(COc2ccccn2)C1 | -0.587 |
| O=C(c1cnccn1)N1CCOC2(CCN(Cc3ccsc3)CC2)C1 | -4.45 |
| CN(C)C(=O)COCc1nn(C)c2c1CCN(Cc1ccco1)C2 | -131 |
| Cc1nn(C)c(Cl)c1CNCc1cccnc1N1CCN(C)CC1 | -9 |
| Cc1ccc(CN2CCc3ncnc(-c4ccc(F)cc4)c3CC2)o1 | -9.49 |
| CO[C@@H]1CCN(S(=O)(=O)c2cccs2)[C@H]1Cc1cccnc1 | -80.3 |
| Cc1ccc(Cc2cnc(C3CCNCC3)cn2)cc1 | -31.2 |
| O=C(NCCn1nc(C2CCNC2)c2cccnc21)C1CCC1 (stereo unspecified) | -7.87 |
| CC(C)COC[C@@H]1CC[C@H]2[C@H](CCN2C(=O)c2ccncc2F)O1 | -0.58 |
| CNC(=O)[C@H]1C[C@H]2CN(C(=O)Nc3ccc(F)cc3)C[C@@H]1O2 | 3.28 |
